ChEMBL document CHEMBL4261491, “Synthesis and synergistic antifungal effects of monoketone derivatives of curcumin against fluconazole-resistant Candida spp” (Medchemcomm, 2017)

Experiments:
[1] = system: Candida albicans; assay: Antifungal activity against fluconazole-resistant Candida albicans clinical isolate 103 in presence of 8 ug/ml fluconazole by broth microdilution method; assay type: functional; settings: for MIC80: Candida albicans, isolate 103
How it was run: (§1)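 Broth microdilution per CLSI/NCCLS M27-A2 against FLC-resistant clinical isolates. MIC80 read for each compound alone and with fluconazole at 8.0 μg ml–1. C. albicans ATCC 90028 served as quality control. Curcumin was the positive control.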

[2] = system: Pichia kudriavzevii; assay: Antifungal activity against fluconazole-resistant Candida krusei clinical isolate 2159 by broth microdilution method; assay type: functional; how it was run: as §1
[3] = system: Candida albicans; assay: Antifungal activity against fluconazole-resistant Candida albicans clinical isolate 103 by broth microdilution method; assay type: functional; how it was run: as §1
[4] = system: Pichia kudriavzevii; assay: Antifungal activity against fluconazole-resistant Candida krusei clinical isolate 2159 in presence of 8 ug/ml fluconazole by broth microdilution method; assay type: functional; settings: for MIC80: Pichia kudriavzevii, isolate 2159; how it was run: as §1
[5] = system: Candida tropicalis; assay: Antifungal activity against fluconazole-resistant Candida tropicalis clinical isolate 087 by broth microdilution method; assay type: functional; how it was run: as §1
[6] = system: Candida tropicalis; assay: Antifungal activity against fluconazole-resistant Candida tropicalis clinical isolate 087 in presence of 8 ug/ml fluconazole by broth microdilution method; assay type: functional; settings: for MIC80: Candida tropicalis, isolate 087; how it was run: as §1
[7] = Cytotoxicity against HUVEC assessed as cell viability at 32 ug/ml after 24 hrs by MTT assay relative to control; assay type: cell-based; settings: human, HUVEC cells; read-out: Activity
How it was run: (§2)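 HUVECs grown in DMEM with 10% FCS and 100 μg ml–1 streptomycin, 5% CO2, 37 °C. Cells exposed to compounds at 16 and 32 μg ml–1 for 24 h, then incubated with MTT solution (5 mg ml–1) for 3 h. Optical density read at 570 nm. Viability expressed as percentage relative to drug-free control.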

[8] = Cytotoxicity against HUVEC assessed as cell viability at 16 ug/ml after 24 hrs by MTT assay relative to control; assay type: cell-based; settings: human, HUVEC cells; read-out: Activity; how it was run: as §2

SMILES: COc1cccc(/C=C2\CC/C(=C\c3cccc(OC)c3OC)C2=O)c1OC
- fractional inhibitory concentration index (FICI) [1]: >1.06
- MIC80 [1]: > 64 µg/mL
- MIC80 [2]: > 64 µg/mL
- MIC80 [3]: > 64 µg/mL
- fractional inhibitory concentration index (FICI) [4]: >1.06
- MIC80 [4]: > 64 µg/mL
- MIC80 [5]: > 64 µg/mL
- fractional inhibitory concentration index (FICI) [6]: >1.06
- MIC80 [6]: > 64 µg/mL

SMILES: O=C(/C=C/c1ccc(Cl)cc1)/C=C/c1ccc(Cl)cc1
- fractional inhibitory concentration index (FICI) [1]: >1.06
- MIC80 [1]: > 64 µg/mL
- MIC80 [2]: > 64 µg/mL
- MIC80 [3]: > 64 µg/mL
- fractional inhibitory concentration index (FICI) [4]: >1.06
- MIC80 [4]: > 64 µg/mL
- MIC80 [5]: > 64 µg/mL
- fractional inhibitory concentration index (FICI) [6]: 0.313
- MIC80 [6]: 16 µg/mL

SMILES: COc1ccc(/C=C2\CC/C(=C\c3ccc(OC)c(OC)c3)C2=O)cc1OC
- fractional inhibitory concentration index (FICI) [1]: >1.06
- MIC80 [1]: > 64 µg/mL
- MIC80 [2]: > 64 µg/mL
- MIC80 [3]: > 64 µg/mL
- fractional inhibitory concentration index (FICI) [4]: >1.06
- MIC80 [4]: > 64 µg/mL
- MIC80 [5]: > 64 µg/mL
- fractional inhibitory concentration index (FICI) [6]: 0.313
- MIC80 [6]: 16 µg/mL

SMILES: O=C(/C=C/c1c(Cl)cccc1Cl)/C=C/c1c(Cl)cccc1Cl
- fractional inhibitory concentration index (FICI) [1]: >1.06
- MIC80 [1]: > 64 µg/mL
- MIC80 [2]: > 64 µg/mL
- MIC80 [3]: > 64 µg/mL
- fractional inhibitory concentration index (FICI) [4]: >1.06
- MIC80 [4]: > 64 µg/mL
- MIC80 [5]: > 64 µg/mL
- fractional inhibitory concentration index (FICI) [6]: >1.06
- MIC80 [6]: > 64 µg/mL

SMILES: O=C1/C(=C/c2ccco2)CC/C1=C\c1ccco1
- fractional inhibitory concentration index (FICI) [1]: >1.06
- MIC80 [1]: > 64 µg/mL
- MIC80 [2]: > 64 µg/mL
- viability at 24 h, 32 ug/ml [7]: 69%
- MIC80 [3]: > 64 µg/mL
- fractional inhibitory concentration index (FICI) [4]: >1.06
- MIC80 [4]: > 64 µg/mL
- viability at 24 h, 16 ug/ml [8]: 86%
- MIC80 [5]: > 64 µg/mL
- fractional inhibitory concentration index (FICI) [6]: 0.188
- MIC80 [6]: 8 µg/mL

SMILES: COc1ccc(/C=C/C(=O)/C=C/c2ccc(OC)c(OC)c2)cc1OC
- fractional inhibitory concentration index (FICI) [1]: >1.06
- MIC80 [1]: > 64 µg/mL
- MIC80 [2]: > 64 µg/mL
- viability at 24 h, 32 ug/ml [7]: 55%
- MIC80 [3]: > 64 µg/mL
- fractional inhibitory concentration index (FICI) [4]: >1.06
- MIC80 [4]: > 64 µg/mL
- viability at 24 h, 16 ug/ml [8]: 67%
- MIC80 [5]: > 64 µg/mL
- fractional inhibitory concentration index (FICI) [6]: 0.125
- MIC80 [6]: 4 µg/mL

SMILES: O=C1/C(=C/c2ccc3c(c2)OCO3)CC/C1=C\c1ccc2c(c1)OCO2
- fractional inhibitory concentration index (FICI) [1]: >1.06
- MIC80 [1]: > 64 µg/mL
- MIC80 [2]: > 64 µg/mL
- MIC80 [3]: > 64 µg/mL
- fractional inhibitory concentration index (FICI) [4]: >1.06
- MIC80 [4]: > 64 µg/mL
- MIC80 [5]: > 64 µg/mL
- fractional inhibitory concentration index (FICI) [6]: 1.06
- MIC80 [6]: 64 µg/mL

SMILES: O=C(/C=C/c1ccc(Cl)cc1Cl)/C=C/c1ccc(Cl)cc1Cl
- fractional inhibitory concentration index (FICI) [1]: >1.06
- MIC80 [1]: > 64 µg/mL
- MIC80 [2]: > 64 µg/mL
- MIC80 [3]: > 64 µg/mL
- fractional inhibitory concentration index (FICI) [4]: >1.06
- MIC80 [4]: > 64 µg/mL
- MIC80 [5]: > 64 µg/mL
- fractional inhibitory concentration index (FICI) [6]: 0.313
- MIC80 [6]: 16 µg/mL

SMILES: COc1ccc(/C=C2\CC/C(=C\c3ccc(OC)cc3)C2=O)cc1
- fractional inhibitory concentration index (FICI) [1]: >1.06
- MIC80 [1]: > 64 µg/mL
- MIC80 [2]: > 64 µg/mL
- MIC80 [3]: > 64 µg/mL
- fractional inhibitory concentration index (FICI) [4]: >1.06
- MIC80 [4]: > 64 µg/mL
- MIC80 [5]: > 64 µg/mL
- fractional inhibitory concentration index (FICI) [6]: 1.06
- MIC80 [6]: 64 µg/mL

SMILES: O=C(/C=C/c1ccc(O)cc1)/C=C/c1ccc(O)cc1
- fractional inhibitory concentration index (FICI) [1]: >1.06
- MIC80 [1]: > 64 µg/mL
- MIC80 [2]: > 64 µg/mL
- viability at 24 h, 32 ug/ml [7]: 75%
- MIC80 [3]: > 64 µg/mL
- fractional inhibitory concentration index (FICI) [4]: >1.06
- MIC80 [4]: > 64 µg/mL
- viability at 24 h, 16 ug/ml [8]: 87%
- MIC80 [5]: > 64 µg/mL
- fractional inhibitory concentration index (FICI) [6]: 0.188
- MIC80 [6]: 8 µg/mL

SMILES: CN(C)c1ccc(/C=C2\CC/C(=C\c3ccc(N(C)C)cc3)C2=O)cc1
- fractional inhibitory concentration index (FICI) [1]: >1.06
- MIC80 [1]: > 64 µg/mL
- MIC80 [2]: > 64 µg/mL
- MIC80 [3]: > 64 µg/mL
- fractional inhibitory concentration index (FICI) [4]: >1.06
- MIC80 [4]: > 64 µg/mL
- MIC80 [5]: > 64 µg/mL
- fractional inhibitory concentration index (FICI) [6]: 1.06
- MIC80 [6]: 64 µg/mL

SMILES: O=C(/C=C/c1ccc(Cl)c(Cl)c1)/C=C/c1ccc(Cl)c(Cl)c1
- fractional inhibitory concentration index (FICI) [1]: >1.06
- MIC80 [1]: > 64 µg/mL
- MIC80 [2]: > 64 µg/mL
- MIC80 [3]: > 64 µg/mL
- fractional inhibitory concentration index (FICI) [4]: >1.06
- MIC80 [4]: > 64 µg/mL
- MIC80 [5]: > 64 µg/mL
- fractional inhibitory concentration index (FICI) [6]: >1.06
- MIC80 [6]: > 64 µg/mL
